# Assay results as given in ChEMBL document CHEMBL3098028, “Synthesis and in vitro and in vivo pharmacological evaluation of new 4-aminoquinoline-based compounds” (ACS Med Chem Lett, 2013).
# How the values were obtained:
# [1] = system: Plasmodium falciparum; assay: Antiplasmodial activity against chloroquine-sensitive Plasmodium falciparum 3D7 after 24 hrs by [3H]hypoxanthine incorporation assay; assay type: functional, organism-based
# Method in brief: (§1)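 Antiplasmodial testing was done at the Swiss Tropical and Public Health Institute. Chloroquine, the reference drug, was tested as its diphosphate salt.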
# [2] = system: Plasmodium falciparum; assay: Antiplasmodial activity against chloroquine-resistant Plasmodium falciparum W2 after 24 hrs by [3H]hypoxanthine incorporation assay; assay type: functional, organism-based; method in brief: as §1
# [3] = system: Plasmodium falciparum; assay: Antiplasmodial activity against chloroquine-resistant Plasmodium falciparum K1 after 24 hrs by [3H]hypoxanthine incorporation assay; assay type: functional, organism-based; method in brief: as §1
# [4] = system: Plasmodium falciparum; assay: Resistance index, ratio of IC50 for chloroquine-resistant Plasmodium falciparum K1 to IC50 for chloroquine-sensitive Plasmodium falciparum 3D7; assay type: functional
# [5] = Hepatic extraction ratio in mouse liver microsomes at 1 uM after 40 mins; assay type: ADME, Microsome; conditions: read-out: ERH
# [6] = Kinetic solubility of the compound in phosphate buffered saline at pH 7.4 after 2 hrs by HPLC analysis; assay type: physicochemical; conditions: read-out: Kinetic_solubility
# [7] = system: Mus musculus; assay: AUC (0 to infinity) in C57BL/6 mouse at 20 mg/kg, po; assay type: ADME, organism-based, Plasma; parameters: time infinity, dose 20 mg/kg, route oral; conditions: in vivo
# Method in brief: (§2)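 Healthy male C57/BL6 mice received a single intravenous dose (2.5 or 5.0 mg/kg) or oral dose (20 or 40 mg/kg). Plasma concentrations were followed over time to give AUC0-∞ in min·μmol/L, alongside t1/2, CL, Vd, Vss, Cmax, Tmax and oral bioavailability. Values are means of five animals.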
# [8] = Hepatic extraction ratio in human liver microsomes at 1 uM after 40 mins; assay type: ADME; conditions: read-out: ERH
# [9] = system: Liver microsome; assay: Drug metabolism in human liver microsomes assessed as 4-(2-((1-tert-butyl-1H-tetrazol-5-yl)(4-chlorophenyl)methylamino)ethylamino)-7-chloroquinoline 1-oxide level at 5 uM after 1 hr by LC-MS/MS analysis; assay type: ADME
# [10] = system: Plasmodium berghei; assay: Antimalarial activity against Plasmodium berghei ANKA infected in C57BL/6 mouse assessed as reduction in parasitemia at 1 mg/kg, po qd for 4 days measured on day 7 by light microscopic analysis relative to control; assay type: functional; parameters: scale not given: the % may be the effect or the level left
# Method in brief: (§3)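 Male C57/BL6 mice were infected with P. berghei ANKA and dosed orally once daily for four days at 1, 10, 5 or 20 mg/kg, with 5 mice per dose group. The negative control received blank formulation solution. Blood smears were taken on days 3, 5 and 7, and parasitemia was read by light microscopy. The result is % parasitemia reduction on day 7 versus placebo.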
# [11] = system: Plasmodium berghei; assay: Antimalarial activity against Plasmodium berghei ANKA infected in C57BL/6 mouse assessed as reduction in parasitemia at 10 mg/kg, po qd for 4 days measured on day 7 by light microscopic analysis relative to control; assay type: functional; parameters: scale not given: the % may be the effect or the level left; method in brief: as §3
# [12] = system: Liver microsome; assay: Drug metabolism in rat liver microsomes assessed as 4-(2-((1-tert-butyl-1H-tetrazol-5-yl)(4-chlorophenyl)methylamino)ethylamino)-7-chloroquinoline 1-oxide level at 5 uM after 1 hr by LC-MS/MS analysis; assay type: ADME
# [13] = system: Liver microsome; assay: Drug metabolism in human liver microsomes assessed as 2-(5-((4-chlorophenyl)(2-(7-chloroquinolin-4-ylamino)ethylamino)methyl)-1H-tetrazol-1-yl)-2-methylpropan-1-ol level at 5 uM after 1 hr by LC-MS/MS analysis; assay type: ADME
# [14] = Drug metabolism in hepatocytes (unknown origin) assessed as 2-(5-((4-chlorophenyl)(2-(7-chloroquinolin-4-ylamino)ethylamino)methyl)-1H-tetrazol-1-yl)-2-methylpropan-1-ol level at 5 uM after 6 hrs by LC-MS/MS analysis; assay type: ADME, cell-based, Hepatocyte
# [15] = system: Mus musculus; assay: AUC (0 to infinity) in C57BL/6 mouse at 2.5 mg/kg, iv; assay type: ADME, organism-based, Plasma; parameters: time infinity, dose 2.5 mg/kg, route intravenous; conditions: in vivo; method in brief: as §2
# [16] = Kinetic solubility of the compound in 0.01 M HCl at pH 2 after 2 hrs by HPLC analysis; assay type: physicochemical; conditions: read-out: Kinetic_solubility
# [17] = system: Liver microsome; assay: Drug metabolism in rat liver microsomes assessed as 2-(5-((4-chlorophenyl)(2-(7-chloroquinolin-4-ylamino)ethylamino)methyl)-1H-tetrazol-1-yl)-2-methylpropan-1-ol level at 5 uM after 1 hr by LC-MS/MS analysis; assay type: ADME
# [18] = Drug metabolism in hepatocytes (unknown origin) assessed as 4-(2-((1-tert-butyl-1H-tetrazol-5-yl)(4-chlorophenyl)methylamino)ethylamino)-7-chloroquinoline 1-oxide level at 5 uM after 6 hrs by LC-MS/MS analysis; assay type: ADME, cell-based, Hepatocyte
# [19] = system: CHO; assay: Cytotoxicity against CHO cells; assay type: cell-based; conditions: Cricetulus griseus
# [20] = system: Plasmodium berghei; assay: Antimalarial activity against Plasmodium berghei ANKA infected in C57BL/6 mouse assessed as reduction in parasitemia at 5 mg/kg, po qd for 4 days measured on day 7 by light microscopic analysis relative to control; assay type: functional; parameters: scale not given: the % may be the effect or the level left; method in brief: as §3
# [21] = system: Plasmodium berghei; assay: Antimalarial activity against Plasmodium berghei ANKA infected in C57BL/6 mouse assessed as reduction in parasitemia at 20 mg/kg, po qd for 4 days measured on day 7 by light microscopic analysis relative to control; assay type: functional; parameters: scale not given: the % may be the effect or the level left; method in brief: as §3
# [22] = system: Mus musculus; assay: AUC (0 to infinity) in C57BL/6 mouse at 5 mg/kg, iv; assay type: ADME, organism-based, Plasma; parameters: dose 5 mg/kg, route intravenous, time infinity; conditions: in vivo; method in brief: as §2
# [23] = system: Mus musculus; assay: AUC (0 to infinity) in C57BL/6 mouse at 40 mg/kg, po; assay type: ADME, organism-based, Plasma; parameters: time infinity, dose 40 mg/kg, route oral; conditions: in vivo; method in brief: as §2
smiles,measurement,setting,value
CC(C)(C)n1nnnc1C(NCCNc1ccnc2cc(Cl)ccc12)c1ccc(Cl)c(Cl)c1 (configuration not stated),IC50,[1],0.0004 µM
same,IC50,[2],0.0305 µM
same,IC50,[3],0.008 µM
same,Ratio IC50,[4],20
same,"hepatic extraction ratio at 40 min, 1 µM",[5],> 0.8
same,solubility kinetic at 2 h,[6],25 µM
same,AUC,[7],256 µmol·min/L
same,"hepatic extraction ratio at 40 min, 1 µM",[8],> 0.8
same,Drug metabolism,[9],Active
same,Activity,[10],22.7%
same,Activity,[11],41.4%
same,Drug metabolism,[12],Active
same,Drug metabolism,[13],Active
same,Drug metabolism,[14],Active
same,AUC,[15],104 µmol·min/L
same,solubility kinetic at 2 h,[16],194 µM
same,Drug metabolism,[17],Active
same,Drug metabolism,[18],Active
same,IC50,[19],10.5 µM
same,Activity,[20],46.9%
same,Activity,[21],44.5%
same,AUC,[22],222 µmol·min/L
same,AUC,[23],287 µmol·min/L
CC(C)(C)n1nnnc1C(NCCCNc1ccnc2cc(Cl)ccc12)c1ccccc1 (configuration not stated),IC50,[1],0.002 µM
same,IC50,[2],0.039 µM
same,IC50,[3],0.027 µM
same,Ratio IC50,[4],13.5
